According to ChEMBL document CHEMBL3813647, “Discovery of an Orally Active and Liver-Targeted Prodrug of 5-Fluoro-2'-Deoxyuridine for the Treatment of Hepatocellular Carcinoma” (J Med Chem, 2016):

What was measured:
[1] = Half life in rat plasma by HPLC analysis; type: ADME, cell-free
How it was run: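 Rat plasma, 37 °C. Compound added from a 2.5 mM stock, sampled at 0–24 h, quenched with MeOH. Analyzed by HPLC-UV at 267 nm (C8 column, MeOH:H2O 68:32). Triplicate samples.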

Liver [2] = experiment: Drug metabolism in phenobarbital/beta-napthoflavone treated Sprague-Dawley rat liver S9 fraction assessed as prodrug activation at 50 uM preincubated for 5 mins followed by NADPH addition measured up to 60 mins by HPLC-MS/MS analysis; type: ADME, subcellular; settings: s9, 1 h
How it was run: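 S9 prepared from livers of Sprague-Dawley rats dosed i.g. with phenobarbital/β-naphthoflavone for 3 days. Incubation: 100 mM KH2PO4 pH 7.4, 5 mg/mL S9, compound at 50 μM, 5 min preincubation at 37 °C, then 2 mM NADPH. Samples at 0–60 min, MeOH extraction, FdUMP (m/z 325→129) measured by HPLC-MS/MS. Triplicate.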

[3] = Cytotoxicity against human SMMC7721 cells assessed as reduction in cell viability after 72 hrs by MTT assay; type: functional, cell-based; settings: SMMC-7721, 72 h
How it was run: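 Cells in RPMI-1640 with 10% FBS, seeded at 4 × 10³ per well and attached for 24 h. Compound (DMSO ≤0.5% final) added for 72 h at 37 °C, 5% CO2. Viability read by MTT. IC50 set against 0.5% DMSO-treated cells taken as 100% viable. Mean of two independent experiments, each run in triplicate.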

Plasma [4] = experiment: AUC (infinity) in Sprague-Dawley rat plasma assessed as FDUR formation at 49.87 mg/kg administered through oral gavage measured up to 24 hrs by HPLC-MS/MS analysis; type: ADME, organism-based; design: dose 49.87 mg/kg, route oral, time infinity; settings: in vivo
How it was run: (§1)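 Male Sprague-Dawley rats (220 ± 20 g), single gavage of 0.096 mmol/kg. FDUR was dosed in H2O; the prodrugs were dosed in 20% hydroxypropyl-β-cyclodextrin. n = 3 per time point, sampled at 0.25–24 h. Plasma (EDTA-K2, cardiac puncture) and freeze-clamped liver were homogenized in 20 mM EDTA-K2/70% MeOH. Analytes measured by HPLC-MS/MS in ESI negative mode.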

Liver [5] = experiment: Cmax in Sprague-Dawley rat liver assessed as FDUR formation at 49.87 mg/kg administered through oral gavage measured up to 24 hrs by HPLC-MS/MS analysis; type: ADME, organism-based; design: dose 49.87 mg/kg, route oral; settings: in vivo; how it was run: as §1
Liver [6] = experiment: Cmax in Sprague-Dawley rat liver assessed as FdUMP formation at 49.87 mg/kg administered through oral gavage measured up to 24 hrs by HPLC-MS/MS analysis; type: ADME, organism-based; design: dose 49.87 mg/kg, route oral; settings: in vivo; how it was run: as §1
Liver [7] = experiment: AUC (infinity) in Sprague-Dawley rat liver assessed as FDUR formation at 49.87 mg/kg administered through oral gavage measured up to 24 hrs by HPLC-MS/MS analysis; type: ADME, organism-based; design: dose 49.87 mg/kg, route oral, time infinity; settings: in vivo; how it was run: as §1
Liver [8] = experiment: AUC (infinity) in Sprague-Dawley rat liver assessed as FdUMP formation at 49.87 mg/kg administered through oral gavage measured up to 24 hrs by HPLC-MS/MS analysis; type: ADME, organism-based; design: dose 49.87 mg/kg, time infinity, route oral; settings: in vivo; how it was run: as §1
[9] = Ratio of FdUMP AUC (infinity) in Sprague-Dawley rat liver to FDUR AUC (infinity) in Sprague-Dawley rat plasma at 49.87 mg/kg administered through oral gavage; type: ADME, organism-based; settings: in vivo
How it was run: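 Male Sprague-Dawley rats (220 20 g), single gavage of 0.096 mmol/kg prodrug in 20% hydroxypropyl-β-cyclodextrin. Blood by cardiac puncture under isoflurane and liver at 0.25–24 h, n = 3 per time point. Liver freeze-clamped and homogenized in 20 mM EDTA-K2/70% MeOH. FdUMP (liver) and FDUR (plasma) by HPLC-MS/MS, negative ESI. Index = AUC(inf) liver FdUMP / AUC(inf) plasma FDUR.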

Plasma [10] = experiment: Cmax in Sprague-Dawley rat plasma assessed as FDUR formation at 49.87 mg/kg administered through oral gavage measured up to 24 hrs by HPLC-MS/MS analysis; type: ADME, organism-based; design: dose 49.87 mg/kg, route oral; settings: in vivo; how it was run: as §1
Plasma [11] = experiment: Cmax in Sprague-Dawley rat plasma assessed as 5-FU formation at 49.87 mg/kg administered through oral gavage measured up to 24 hrs by HPLC-MS/MS analysis; type: ADME, organism-based; design: dose 49.87 mg/kg, route oral; settings: in vivo; how it was run: as §1
Liver [12] = experiment: Drug uptake in Sprague-Dawley rat liver S9 fraction treated with (S)-Isopropyl 2-(((R)-(((2R,3S,5R)-5-(5-fluoro-2,4-dioxo 3,4-dihydropyrimidin-1(2H)-yl)-3-hydroxytetrahydrofuran-2-yl)methoxy)((2-methylbenzyl)oxy)phosphoryl)amino)propanoate at 20 ug/mL preincubated for 5 mins followed by NADPH addition measured at 20 mins by HPLC-MS/MS analysis; type: ADME, subcellular; settings: s9, 20 min
How it was run: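 Rat liver S9 (10 mg/mL) incubated with compound at 20 μg/mL. Parent, intermediate A and FdUMP followed over time by HPLC-MS/MS. Negative control run without NADPH.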

SMILES	half-life [1]	Drug metabolism (Liver [2])	IC50 [3]	further results
O=c1[nH]c(=O)n([C@H]2C[C@H](O)[C@@H](COP(=O)(NCc3ccccc3)OCc3ccccc3[N+](=O)[O-])O2)cc1F (some centres not stated)	> 24 h	44.7 nmol/min/mg	> 500 µM	
O=c1[nH]c(=O)n([C@H]2C[C@H](O)[C@@H](COP(=O)(NCc3ccccc3)OCc3ccc(F)cc3)O2)cc1F (some centres not stated)	> 24 h	26.3 nmol/min/mg	150 µM	
Cc1ccccc1COP(=O)(NCc1ccccc1)OC[C@H]1O[C@@H](n2cc(F)c(=O)[nH]c2=O)C[C@@H]1O (some centres not stated)	> 24 h	58.4 nmol/min/mg	18.6 µM	AUC (Plasma [4]): 41 ng·h/mL; Cmax (Liver [5]): 50 ng/g; Cmax (Liver [6]): 55 ng/g; AUC (Liver [7]): 838 ng·h/g; AUC (Liver [8]): < 155 ng·h/g; Ratio AUC [9]: < 3.8; Cmax (Plasma [10]): 40 ng/mL; Cmax (Plasma [11]): 14 ng/mL
O=c1[nH]c(=O)n([C@H]2C[C@H](O)[C@@H](COP(=O)(NCc3ccccc3)OCc3ccccc3)O2)cc1F (some centres not stated)	> 24 h	17.4 nmol/min/mg	365 µM	
O=c1[nH]c(=O)n([C@H]2C[C@H](O)[C@@H](COP(=O)(NCc3ccccc3)OCc3ccc([N+](=O)[O-])cc3)O2)cc1F (some centres not stated)	> 24 h	40 nmol/min/mg	> 1000 µM	
O=c1[nH]c(=O)n([C@H]2C[C@H](O)[C@@H](COP(=O)(NCc3ccccc3)OCc3ccccc3Cl)O2)cc1F (some centres not stated)	> 24 h	29.2 nmol/min/mg	132 µM	
Cc1ccc(COP(=O)(NCc2ccccc2)OC[C@H]2O[C@@H](n3cc(F)c(=O)[nH]c3=O)C[C@@H]2O)cc1 (some centres not stated)	> 24 h	53.5 nmol/min/mg	31.7 µM	
O=c1[nH]c(=O)n([C@H]2C[C@H](O)[C@@H](COP(=O)(NCc3ccccc3)OCc3cccc(Cl)c3)O2)cc1F (some centres not stated)	> 24 h	22.6 nmol/min/mg	206 µM	
COc1cccc(COP(=O)(NCc2ccccc2)OC[C@H]2O[C@@H](n3cc(F)c(=O)[nH]c3=O)C[C@@H]2O)c1 (some centres not stated)	> 24 h	118.7 nmol/min/mg	386 µM	
O=c1[nH]c(=O)n([C@H]2C[C@H](O)[C@@H](COP(=O)(NCc3ccccc3)OCc3ccc(Cl)cc3)O2)cc1F (some centres not stated)	> 24 h	25.6 nmol/min/mg	133 µM	
O=c1[nH]c(=O)n([C@H]2C[C@H](O)[C@@H](COP(=O)(O)O)O2)cc1F [5-FLUORODEOXYURIDYLATE]				Drug uptake (Liver [12]): metabolite_detected
O=c1[nH]c(=O)n([C@H]2C[C@H](O)[C@@H](COP(=O)(NCc3ccccc3)OCc3ccccc3Br)O2)cc1F (some centres not stated)	> 24 h	49.6 nmol/min/mg	151 µM	
